Test results reported in ChEMBL document CHEMBL1140845, “Synthesis of deoxygenated alpha(1-->5)-linked arabinofuranose disaccharides as substrates and inhibitors of arabinosyltransferases of Mycobacterium tuberculosis” (Bioorg Med Chem, 2009).
Active and inactive are the calls of the source. No cut-off for these calls is given here.

Columns and labels:
[1] = test system: Mycobacterium tuberculosis; assay: Activity of arabinosyltransferase in Mycobacterium tuberculosis membrane assessed as [14C]Araf incorporation by TLC autoradiography
[2] = test system: Mycobacterium avium; assay: Antimycobacterial activity against Mycobacterium avium NJ 211 at 12.8 to 128 ug/mL; format: functional, organism-based
[3] = Inhibition of arabinosyltransferase in Mycobacterium tuberculosis membrane assessed as blockade of [14C]Araf incorporation to {Ara-f(1>5)Araf-O_C8H17] acceptor molecule by TLC autoradiography
Outline: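 Competition format of the membrane AraTs assay: MOPS pH 8.0, MgCl2, ATP, β-mercaptoethanol, DP-[14C]Araf donor, 37°C for 1 h. Native acceptor Araf(1→5)Araf-O-C8H17 is held at 0.4 mM. Competitors are added at 0.5, 0.75, 1.0, 2.0, 4.0 and 6.0 mM. Product formation is judged by TLC (CHCl3:MeOH:NH4OH:H2O) with autoradiography at −70 °C for 3 days. IC50 is derived from the extent of product formation.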

SMILES | Km [1] [µM] | Activity [2] | IC50 [3] [mM]
CCCCCCCCO[C@H]1O[C@H](CO[C@H]2O[C@H](CO)[C@@H](O)[C@@H]2O)C[C@@H]1O | 110 | Active | 2.15
CCCCCCCCO[C@H]1O[C@H](CO[C@H]2O[C@H](CO)[C@@H](O)[C@@H]2O)[C@@H](O)[C@@H]1F | 560 | Active | 3.58
CCCCCCCCO[C@@H]1C[C@H](O)[C@@H](CO[C@H]2O[C@H](CO)[C@@H](O)[C@@H]2O)O1 | 150 | Active | 2.45
